{"source": "ChEMBL document CHEMBL4673245", "about": "“Discovery of AZD9833, a Potent and Orally Bioavailable Selective Estrogen Receptor Degrader and Antagonist” (J Med Chem, 2020)", "key": {"[1]": {"experiment": "Stability of compound at 40 degC and 75% relative humidity assessed parent compound remaining measured after 3 months using crystalline form of sample by chromatographic method", "format": "physicochemical", "conditions": "solid sample, read-out: Stabilty"}, "[2]": {"experiment": "Stability of compound at 60 degC and 75% relative humidity assessed parent compound remaining measured 1 week using amorphous form of sample by chromatographic method", "format": "physicochemical", "conditions": "solid sample, time 1 weeks, read-out: Stabilty"}, "[3]": {"experiment": "Stability of compound at 40 degC and 75% relative humidity assessed parent compound remaining measured after 3 months using amorphous form of sample by chromatographic method", "format": "physicochemical", "conditions": "solid sample, read-out: Stabilty"}, "Cytochrome P450 1A2": {"biological_target": "T1, Cytochrome P450 1A2 (Homo sapiens, UniProt P05177)", "T1 sequence (P05177 whole entry)": "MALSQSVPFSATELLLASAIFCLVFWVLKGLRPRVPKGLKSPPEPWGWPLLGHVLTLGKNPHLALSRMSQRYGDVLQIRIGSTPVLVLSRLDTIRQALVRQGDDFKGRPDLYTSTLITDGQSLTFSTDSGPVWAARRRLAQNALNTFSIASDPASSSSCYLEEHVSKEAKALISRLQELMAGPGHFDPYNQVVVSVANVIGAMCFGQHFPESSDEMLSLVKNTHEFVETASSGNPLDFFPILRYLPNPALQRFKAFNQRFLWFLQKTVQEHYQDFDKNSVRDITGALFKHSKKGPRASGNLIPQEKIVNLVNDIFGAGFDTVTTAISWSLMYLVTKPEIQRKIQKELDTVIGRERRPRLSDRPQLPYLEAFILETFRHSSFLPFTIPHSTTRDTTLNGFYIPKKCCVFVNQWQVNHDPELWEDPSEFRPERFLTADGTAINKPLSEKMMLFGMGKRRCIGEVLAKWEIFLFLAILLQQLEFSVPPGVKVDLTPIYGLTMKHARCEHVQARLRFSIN", "experiment": "Inhibition of CYP1A2 in human liver microsomes", "format": "ADME", "in_short": "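High-throughput human liver microsome panel of five CYP isoforms; inhibition reported as IC50.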"}, "[4]": {"experiment": "In vivo antagonist activity at ERalpha in human MCF7 cells xenografted CB17 SCID mouse assessed as decrease in PR expression level at 10 mg/kg, po administered daily via oral gavage for 21 days measured 24 hrs post last dose by Western blot analysis relative to control", "format": "functional", "parameters": "scale not given: the % may be the effect or the level left", "conditions": "time 21 day"}, "[5]": {"experiment": "Antitumor activity against human […] cells xenografted in CB17 SCID mouse assessed as tumor growth inhibition at 50 mg/kg, po administered daily via oral gavage for 21 days relative to control", "format": "functional, MCF7", "parameters": "scale not given: the % may be the effect or the level left", "conditions": "time 21 day"}, "MCF7 [6]": {"tested_on": "MCF7", "experiment": "Antitumor activity against human […] cells xenografted in CB17 SCID mouse assessed as decrease in tumor volume administered daily via oral gavage for 21 days", "format": "functional, cell-based", "conditions": "dose 0.5-50 mg/kg, time 21.0 day"}, "MCF7 [7]": {"tested_on": "MCF7", "experiment": "Antiproliferative activity against human MCF7 cells harboring Y537S mutant assessed as reduction in cell viability incubated for 4 to 6 days by SYTOX Green dye based fluorescence assay", "format": "functional"}, "[8]": {"experiment": "Clearance in rat at 0.5 mg/kg, iv or 1 mg/kg, po relative to liver blood flow", "format": "ADME, organism-based", "conditions": "in vivo", "in_short": "(§1)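 Rat PK: single IV dose 0.5 mg/kg and oral dose 1 mg/kg, formulated in 5% DMSO:95% hydroxypropyl-β-cyclodextrin (30% w/v), dosed at 1 mL/kg IV and 4 mL/kg PO.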"}, "[9]": {"experiment": "Fraction absorbed in mouse at 2 mg/kg, iv or 5 mg/kg, po", "format": "ADME, organism-based", "conditions": "in vivo, read-out: Fabs"}, "[10]": {"experiment": "Clearance in mouse at 2 mg/kg, iv or 5 mg/kg, po relative to liver blood flow", "format": "ADME, organism-based", "conditions": "in vivo"}, "[11]": {"experiment": "Solubility of compound in stimulated gastric fluid using crystalline form of sample", "format": "physicochemical", "conditions": "simulated gastric fluid"}, "[12]": {"experiment": "Chemical stability of compound assessed as drug degradation in deuterated buffer at pH 4 measured for 8 days", "format": "physicochemical", "conditions": "pH 4, 192 h, time 8 day"}, "[13]": {"experiment": "Half-life in rat at 0.5 mg/kg, iv or 1 mg/kg, po", "format": "ADME, organism-based", "conditions": "in vivo", "in_short": "as §1"}, "[14]": {"experiment": "Volume of distribution at steady state in rat at 0.5 mg/kg, iv or 1 mg/kg, po", "format": "ADME, organism-based", "conditions": "in vivo, read-out: Vdss", "in_short": "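Rat dosed IV at 0.5 mg/kg and PO at 1 mg/kg, both formulated in 5% DMSO:95% hydroxypropyl-β-cyclodextrin (30% w/v), at 1 mL/kg IV and 4 mL/kg PO. Vdss (L/kg) derived from the pharmacokinetic profile after dosing.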"}, "[15]": {"experiment": "Fraction unbound in dog plasma", "format": "ADME, cell-free, Canis lupus familiaris"}, "[16]": {"experiment": "Fraction unbound in mouse plasma", "format": "ADME, cell-free"}, "[17]": {"experiment": "Fraction unbound in rat plasma", "format": "ADME, cell-free"}}}
{"smiles": "C[C@@H]1Cc2c(ccc3[nH]ncc23)[C@@H](c2ccc(NC3CN(CCCF)C3)cn2)N1CC(F)(F)F", "note": "[CAMIZESTRANT]", "values": [{"measurement": "remaining at 2190 h", "setting": "[1]", "result": 99.3, "unit": "%"}, {"measurement": "remaining at 168 h", "setting": "[2]", "result": 82.4, "unit": "%"}, {"measurement": "remaining at 2190 h", "setting": "[3]", "result": 90.5, "unit": "%"}, {"measurement": "IC50", "setting": "Cytochrome P450 1A2", "result": "> 30000", "unit": "nM"}, {"measurement": "Activity", "setting": "[4]", "result": 8.9, "unit": "%"}, {"measurement": "Activity", "setting": "[5]", "result": 53, "unit": "%"}, {"measurement": "Activity", "setting": "MCF7 [6]", "result": "Dose-dependent effect"}, {"measurement": "IC50", "setting": "MCF7 [7]", "result": 25.1, "unit": "nM"}, {"measurement": "CL", "setting": "[8]", "result": 106, "unit": "%"}, {"measurement": "Fa", "setting": "[9]", "result": 50, "unit": "%"}, {"measurement": "CL", "setting": "[10]", "result": 66, "unit": "%"}, {"measurement": "solubility thermodynamic", "setting": "[11]", "result": "> 10000", "unit": "µg/mL"}, {"measurement": "Stabilty", "setting": "[12]", "result": "Stable"}, {"measurement": "half-life", "setting": "[13]", "result": 3, "unit": "h"}, {"measurement": "Vd", "setting": "[14]", "result": 13, "unit": "L/kg"}, {"measurement": "fraction unbound", "setting": "[15]", "result": 0.15}, {"measurement": "fraction unbound", "setting": "[16]", "result": 0.23}, {"measurement": "fraction unbound", "setting": "[17]", "result": 0.26}]}
